From article PMC9052103 (RSC Advances, 2020)
Converted amounts (≈) assume the structure as drawn.

Experiments:
Format in all cases: cell-based
S. aureus ATCC BAA-1747 = assay: MIC, 96-well microtiter broth dilution; conditions: Staphylococcus aureus, ATCCBAA1747|MRSA, read-out: MIC S. aureus ATCC BAA-1747
E. coli ATCC 25922 = assay: MIC, 96-well microtiter broth dilution; conditions: Escherichia coli, ATCC25922, read-out: MIC E. coli ATCC 25922
S. aureus ATCC 29213 [1] = assay: MIC, 96-well microtiter broth dilution; conditions: Staphylococcus aureus, ATCC29213, read-out: MIC S. aureus ATCC 29213
E. faecium ATCC 49624 = assay: MIC, 96-well microtiter broth dilution; conditions: Enterococcus faecium, ATCC49624, read-out: MIC E. faecium ATCC 49624
E. faecium ATCC 700221 = assay: MIC, 96-well microtiter broth dilution; conditions: Enterococcus faecium, ATCC700221, read-out: MIC E. faecium ATCC 700221
S. aureus ATCC BAA-41 = assay: MIC, 96-well microtiter broth dilution; conditions: Staphylococcus aureus, ATCCBAA41|MRSA, read-out: MIC S. aureus ATCC BAA-41
S. aureus ATCC 43300 = assay: MIC, 96-well microtiter broth dilution; conditions: Staphylococcus aureus, ATCC43300|MRSA, read-out: MIC S. aureus ATCC 43300
S. aureus ATCC BAA-1720 = assay: MIC, 96-well microtiter broth dilution; conditions: Staphylococcus aureus, ATCCBAA1720|MRSA, read-out: MIC S. aureus ATCC BAA-1720
E. coli ATCC 8739 = assay: MIC, 96-well microtiter broth dilution; conditions: Escherichia coli, ATCC8739, read-out: MIC E. coli ATCC 8739
E. faecalis ATCC 29212 = assay: MIC, 96-well microtiter broth dilution; conditions: Enterococcus faecalis, ATCC29212, read-out: MIC E. faecalis ATCC 29212
[2] = system: S. epidermidis ATCC 12228; assay: MIC, 96-well microtiter broth dilution; conditions: Staphylococcus epidermidis, ATCC12228, read-out: MIC S. epidermidis ATCC 12228
E. coli ATCC BAA-2469 = assay: MIC, 96-well microtiter broth dilution
S. aureus ATCC 29213 [3] = assay: In vitro drug resistance development, serial passage
Method in brief: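 Serial passage against S. aureus ATCC 29213: culture from the 0.5 × MIC well of the prior MIC plate diluted to 5 × 10^5 CFU mL−1 and exposed to a range of test compound concentrations. MIC read after 24 h at 37 °C. Cycle repeated 35 times. Ciprofloxacin, vancomycin and rifampin passaged in parallel.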

SMILES	MIC (S. aureus ATCC BAA-1747) [µg/mL]	MIC (E. coli ATCC 25922) [µg/mL]	MIC (S. aureus ATCC 29213 [1]) [µg/mL]	MIC (E. faecium ATCC 49624) [µg/mL]	MIC (E. faecium ATCC 700221) [µg/mL]	MIC (S. aureus ATCC BAA-41) [µg/mL]	MIC (S. aureus ATCC 43300) [µg/mL]	MIC (S. aureus ATCC BAA-1720) [µg/mL]	MIC (E. coli ATCC 8739) [µg/mL]	MIC (E. faecalis ATCC 29212) [µg/mL]	MIC [2] [µg/mL]	MIC against antibiotics resistant E. coli mutant NDM-1 strain (E. coli ATCC BAA-2469) [µg/mL]	Increase of MIC after 35 passages (S. aureus ATCC 29213 [3]) [fold]
Cc1cc(/C=C2\Sc3ccccc3N2CCCN2CCCCC2)c2ccccc2[n+]1C.[I-] [Compound 4a3, (Z)-1,2-Dimethyl-4-((3-(3-(piperidin-1-yl)propyl)benzo[d]thiazol-2(3H)-ylidene)methyl)quinolin-1-ium iodide]	32	4	32	32	32	8	32	32	4	64	8		
C[n+]1ccc(/C=C2\Sc3ccccc3N2CCCN2CCCCC2)c2ccccc21.[I-] [Compound 4b3, (Z)-1-Methyl-4-((3-(3-(piperidin-1-yl)propyl)benzo[d]thiazol-2(3H)-ylidene)methyl)quinolin-1-ium iodide]	8	2	32	32	32	4	8	16	4	> 64	2		
CN[C@H](CC(C)C)C(=O)N[C@H]1C(=O)N[C@@H](CC(N)=O)C(=O)N[C@H]2C(=O)N[C@H]3C(=O)N[C@H](C(=O)N[C@H](C(=O)O)c4cc(O)cc(O)c4-c4cc3ccc4O)[C@H](O)c3ccc(c(Cl)c3)Oc3cc2cc(c3O[C@@H]2O[C@H](CO)[C@@H](O)[C@H](O)[C@H]2O[C@H]2C[C@](C)(N)[C@H](O)[C@H](C)O2)Oc2ccc(cc2Cl)[C@H]1O [van, vancomycin, reference compound]	1 (≈ 0.69 µM)	> 64	2 (≈ 1.38 µM)	0.5 (≈ 0.345 µM)	1020 (≈ 707 µM)	2 (≈ 1.38 µM)	2 (≈ 1.38 µM)	0.5 (≈ 0.345 µM)	> 64	2 (≈ 1.38 µM)	> 64	> 64	512
C[n+]1c(/C=C/c2ccc(O)cc2)cc(/C=C2\Sc3ccccc3N2CCCN2CCCC2)c2ccccc21.[I-] [Compound 4d2, 2-((E)-4-Hydroxystyryl)-1-methyl-4-((Z)-(3-(3-(pyrrolidin-1-yl)propyl)benzo[d]thiazol-2(3H)-ylidene)methyl)quinolin-1-ium iodide]	32	32	32	32	32	32	32	32	32	64	16		
CSc1ccc(/C=C/c2cc(/C=C3\Sc4ccccc4N3CCCN3CCCC3)c3ccccc3[n+]2C)cc1.[I-] [Compound 4d3, 1-Methyl-2-((E)-4-(methylthio)styryl)-4-((Z)-(3-(3-(pyrrolidin-1-yl)propyl)benzo[d]thiazol-2(3H)-ylidene)methyl)quinolin-1-ium iodide]	32		16	64	32	32	32	32	32	64	16		
CO[C@H]1/C=C/O[C@@]2(C)Oc3c(C)c(O)c4c(O)c(c(/C=N/N5CCN(C)CC5)c(O)c4c3C2=O)NC(=O)/C(C)=C\C=C\[C@H](C)[C@H](O)[C@@H](C)[C@@H](O)[C@@H](C)[C@H](OC(C)=O)[C@@H]1C [rif, rifampin, reference compound]	< 0.125	4 (≈ 4.86 µM)	0.5 (≈ 0.608 µM)	< 0.125	< 0.125	< 0.125	< 0.125	< 0.125	8 (≈ 9.72 µM)	0.5 (≈ 0.608 µM)	1 (≈ 1.22 µM)	> 64	8192
